Data on 15 compounds can be found in ChEMBL document CHEMBL1153412, “Synthesis and anti-hepatitis B virus activities of Matijing-Su derivatives” (Bioorg Med Chem, 2009).

Series [1] can be described thus: Selectivity index, ratio of TC50 for human HepG2(2.2.15) cells to IC50 for HBV.
In series [2] the test system is Hepatitis B virus. Briefly: Antiviral activity against HBV in human HepG2(2.2.15) cells assessed as inhibition of viral genome replication after 9 days by Southern blot hybridization. The series is classed as functional, organism-based. To be noted: HepG2 2.2.15, 216 h. In a few lines:
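Confluent 2.2.15 cultures in RPMI 1640 with 2% FBS received daily doses, with medium and drug renewed each day. Intracellular HBV DNA quantified by Southern blot hybridization. IC50 calculated by […].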

Series [3] is described as follows: Cytotoxicity against human HepG2(2.2.15) cells treated for 9 days measured after 24 hrs of last treatment by neutral red uptake assay. To be noted: read-out: TC50. The series is classed as cell-based. Put shortly: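 Confluent 2.2.15 cells treated as for the antiviral assay, 0.2 mL medium per well, with untreated control wells on each plate. Neutral red dye uptake read as absorbance at 510 nm relative to untreated cells, 24 h after day 9 of treatment.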

Series [4] deals with Hepatitis B virus. Briefly: Antiviral activity against HBV in human HepG2(2.2.15) cells assessed as inhibition of HBeAg production after 9 days by enzyme immunoassay. The series is classed as functional, organism-based. In a few lines: (§1)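 2.2.15 cells seeded at 1.0 × 10⁵ cells/mL in MEM with 10% FBS for 24 h. After attachment, exposed to 50, 25 or 12.25 µg/mL in fresh DMEM, 4 wells per concentration, for 9 d, with medium changed every 3 d. Supernatant HBsAg and HBeAg measured by semiquantitative EIA kits on days 6 and 9. Untreated cells as control. Run twice.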

For series [5], the system named is Hepatitis B virus. Briefly: Antiviral activity against HBV in human HepG2(2.2.15) cells assessed as inhibition of HBsAg production after 9 days by enzyme immunoassay. The series is classed as functional, organism-based. Put shortly: as §1

Calls of active or inactive are those of the source. The calls are words filed in the database; no cut-off is given here. Square brackets hold non-standard residues; d marks the D form. Peptide text beside a SMILES is read from it. * marks the point of attachment. Phe(4-NO2) = N[C@@H](Cc1ccc([N+](=O)[O-])cc1)C(=O)O; Phe(4-NH2) = Nc1ccc(C[C@H](N)C(=O)O)cc1; Propionyl = CCC(=O)*; Bz = O=C(c1ccccc1)*

As to `Nc1ccn([C@@H]2CS[C@H](CO)O2)c(=O)n1` [LAMIVUDINE], the “Selectivity Index” value in series [1] is listed as 41.59. Moreover, the half-inhibitory concentration (IC50) (usually the concentration needed to halve the response being measured) with Hepatitis B virus [2] came to 82.4 µM. Also, in series [3], the CC50 at 216 h came out at 3430 µM.

`Cc1cccc(C(=O)N[C@@H](Cc2ccccc2)C(=O)N[C@H](CO)Cc2ccccc2)c1`: the result in the series on Hepatitis B virus [4] and in the series with Hepatitis B virus [5] was inactive. Besides, in series [1], the “Selectivity Index” value is reported as 3.06. Further, the IC50 in the series on Hepatitis B virus [2] was 60.5 µM. The CC50 at 216 h in series [3] amounted to 185 µM.

`O=C(N[C@@H](Cc1ccccc1)C(=O)N[C@H](CO)Cc1ccc([N+](=O)[O-])cc1)c1ccccc1`: the outcome in the series on Hepatitis B virus [4] and in the series with Hepatitis B virus [5] was inactive. In series [3], the CC50 at 216 h was found to be 117 µM.

Take `O=C(N[C@@H](Cc1ccccc1)C(=O)N[C@H](CO)Cc1ccccc1)c1ccc(Cl)cc1`: the result in the series on Hepatitis B virus [4] and in the series with Hepatitis B virus [5] was inactive. Besides, the “Selectivity Index” value in series [1] is recorded as 28.29. The IC50 in the series on Hepatitis B virus [2] is 2.33 µM. Further, the CC50 at 216 h in series [3] worked out at 65.8 µM.

As to `O=C(N[C@@H](Cc1ccccc1)C(=O)N[C@H](CO)Cc1ccccc1)c1ccccc1Cl`, the result with Hepatitis B virus [4] and in the series on Hepatitis B virus [5] was inactive. Moreover, in series [3], the CC50 at 216 h is 382 µM.

For `CC(=O)Nc1ccc(C[C@@H](CO)NC(=O)[C@H](Cc2ccccc2)NC(=O)c2ccccc2)cc1`, the result in the series on Hepatitis B virus [4] and in the series with Hepatitis B virus [5] was inactive. The CC50 at 216 h in series [3] is 164 µM.

For `Cc1ccc(C(=O)N[C@@H](Cc2ccccc2)C(=O)N[C@H](CO)Cc2ccccc2)cc1`, the result in the series on Hepatitis B virus [4] and in the series on Hepatitis B virus [5] was inactive. Further, the CC50 at 216 h in series [3] was found to be 1860 µM.

Turning to `O=C(N[C@@H](Cc1ccccc1)C(=O)N[C@@H](Cc1ccc(O)cc1)C(=O)O)c1ccccc1` (Bz-Phe-Tyr-OH), the outcome in the series with Hepatitis B virus [4] and with Hepatitis B virus [5] was inactive.

For `O=C(N[C@@H](Cc1ccc([N+](=O)[O-])cc1)C(=O)N[C@@H](Cc1ccccc1)C(=O)O)c1ccccc1` (Bz-[Phe(4-NO2)]-Phe-OH), the result in the series on Hepatitis B virus [4] and in the series on Hepatitis B virus [5] was inactive. Further, the “Selectivity Index” value in series [1] is 15.52. Besides, the IC50 with Hepatitis B virus [2] was determined as 54.2 µM. For the same compound, the CC50 at 216 h in series [3] turned out to be 841 µM.

For the compound `O=C(N[C@@H](Cc1ccccc1)C(=O)N[C@@H](Cc1ccccc1)C(=O)O)c1ccccc1` (Bz-Phe-Phe-OH), the result in the series on Hepatitis B virus [4] and in the series on Hepatitis B virus [5] was inactive. Further, in series [1], the “Selectivity Index” value worked out at 12.36. Moreover, in the series with Hepatitis B virus [2], the IC50 was 25.4 µM. In series [3], the CC50 at 216 h came out at 313 µM.

With `O=C(N[C@@H](Cc1ccc([N+](=O)[O-])cc1)C(=O)N[C@H](CO)Cc1ccccc1)c1ccccc1`, the result with Hepatitis B virus [4] and in the series on Hepatitis B virus [5] was inactive. The CC50 at 216 h in series [3] worked out at 119 µM.

With `CCC(=O)Nc1ccc(C[C@H](NC(=O)[C@H](Cc2ccccc2)NC(=O)c2ccccc2)C(=O)O)cc1` (Bz-Phe-[Phe(4-NH2)](Propionyl)-OH), the result in the series with Hepatitis B virus [4] and with Hepatitis B virus [5] was inactive. The CC50 at 216 h in series [3] came out at 1150 µM.

Turning to `CC(=O)Nc1ccc(C[C@H](NC(=O)[C@H](Cc2ccccc2)NC(=O)c2ccccc2)C(=O)O)cc1` (Bz-Phe-[Phe(4-NH2)](Ac)-OH), the result with Hepatitis B virus [4] and in the series with Hepatitis B virus [5] was inactive.

Take `CC(=O)Nc1ccc(C[C@H](NC(=O)c2ccccc2)C(=O)N[C@H](CO)Cc2ccccc2)cc1`: the result in the series with Hepatitis B virus [4] and with Hepatitis B virus [5] was inactive. Besides, the “Selectivity Index” value in series [1] is given as 23.82. Besides, in the series on Hepatitis B virus [2], the IC50 came to 3.94 µM. The CC50 at 216 h in series [3] came out at 93.8 µM.

As for `O=C(N[C@@H](Cc1ccccc1)C(=O)N[C@H](CO)Cc1ccccc1)c1ccccc1`, the result in the series with Hepatitis B virus [4] and in the series on Hepatitis B virus [5] was inactive. Further, in series [3], the CC50 at 216 h came to 574 µM.
